# Experiments:
# Cannabinoid receptor 1 [1] = target: T1, Cannabinoid receptor 1 (Homo sapiens, UniProt P21554); assay: biochemical; assay type: cell-based, CHO-K1
# Cannabinoid receptor 2 = Cannabinoid receptor 2 (Homo sapiens, UniProt P34972); assay: Displacement of [3H]CP55940 from CB2 receptor expressed in CHO-K1 cells; assay type: cell-based
# Homo sapiens = species: Homo sapiens; assay: Selectivity ratio of Ki for CB2 receptor to Ki for human CB1 receptor
# MDCK = assay: Permeability from apical to basal side of MDCK cells expressing human mdr1 gene; assay type: ADME, cell-based, Canis lupus familiaris; conditions: dog
# How it was run: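 MDCK-mdr1 cells grown 4 days to confluence on Transwell-type filters in DMEM/F12 with 10% FBS and antibiotics. Compound added apically at 3.16 μM in HBSS with 25 mM D-glucose, HEPES-buffered to pH 7.4; 1 hr at 37°C. Apical and basal samples collected and analysed by LC-MS/MS (MRM).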
# [2] = Metabolic stability in human hepatic S9 fraction assessed as compound remaining at 10 uM after 120 mins; assay type: ADME, Liver; conditions: s9, 2 h
# How it was run: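 Human hepatic S9 (1 mg/ml) with 10 μM final compound in 50 mM potassium phosphate pH 7.4, 3 mM MgCl2, NADPH regenerating system (NADP 1 mM, glucose-6-phosphate 5 mM, G6PDH 1 unit/ml). Triplicates sampled at 0, 15, 30, 60, 120 min; stopped with 3 volumes acetonitrile; LC-MS/MS (MRM) against matrix standard curves; % parent remaining at 120 min.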
# Plasma [3] = assay: Metabolic stability in human plasma assessed as compound remaining at 10 uM preincubated for 5 mins measured after 60 mins; assay type: ADME, cell-free; conditions: 1 h
# How it was run: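 Human plasma, 1 ml per sample at 37°C, 5 min pre-incubation, then compound at 10 μM final, sampled at 0, 30 and 60 min. Reactions stopped with acetonitrile; LC-MS/MS (MRM) quantitation with standards in blank matrix; % parent remaining at 60 min.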
# Cannabinoid receptor 1 [4] = target: T1, Cannabinoid receptor 1; conditions: CHO-K1
# Plasma [5] = assay: (§1) Plasma concentration in Sprague-Dawley rat at 10 mg/kg, po after 30 mins; assay type: ADME, organism-based; set-up: dose 10 mg/kg, route oral; conditions: in vivo, 0.5 h, BLD = below limit of detection
# How it was run: (§2)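 Orally dosed male Sprague Dawley rats (7–8 weeks; 10 mg/kg in corn oil) sampled by tail vein at 30 minutes. Plasma acetonitrile-precipitated with reserpine internal standard; supernatant injected undiluted for LC-MS/MS, with standards in blank plasma.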
# [6] = Plasma concentration in Sprague-Dawley rat at 10 mg/kg, po after 60 mins; assay type: ADME, organism-based; set-up: dose 10 mg/kg, route oral
# How it was run: (§3)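 Male Sprague Dawley rats, 7–8 weeks old, dosed 10 mg/kg orally (corn oil) or ip (1:1:18 ethanol:cremophor:saline). Plasma collected 1 hour post-dose, acetonitrile-precipitated with reserpine internal standard, supernatant diluted in 50:50 methanol:water, quantified by LC-MS/MS against standards in blank plasma.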
# [7] = Plasma concentration in Sprague-Dawley rat at 10 mg/kg, ip after 60 mins; assay type: ADME, organism-based; set-up: dose 10 mg/kg, route intraperitoneal
# How it was run: as §3
# Brain = assay: (§4) Drug uptake in Sprague-Dawley rat brain at 10 mg/kg, po after 60 mins; assay type: ADME, organism-based; set-up: dose 10 mg/kg, route oral; conditions: in vivo, 1 h, BLD = below limit of detection
# How it was run: (§5)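 Male Sprague Dawley rats, 7–8 weeks old, given 10 mg/kg orally (corn oil) or ip (1:1:18 ethanol:cremophor:saline). Brain taken 1 hour post-dose; left lobe homogenized in 50:50 ethanol:water, protein-precipitated with acetonitrile plus reserpine internal standard, analysed by LC-MS/MS against standards in blank brain homogenate.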
# [8] = Drug uptake in Sprague-Dawley rat brain at 10 mg/kg, ip after 60 mins; assay type: ADME, organism-based; set-up: dose 10 mg/kg, route intraperitoneal; conditions: read-out: Drug uptake
# How it was run: as §5
# Nucleic Acid [9] = assay: Ratio of drug level in brain to plasma in Sprague-Dawley rat at 10 mg/kg, ip after 60 mins; assay type: ADME, organism-based; set-up: dose 10 mg/kg, route intraperitoneal; conditions: 1 h
# How it was run: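 Male Sprague Dawley rats, 7–8 weeks, given 10 mg/kg ip in 1:1:18 ethanol:cremophor:saline; plasma and brain taken at 1 h. Plasma and left-lobe brain homogenate (50:50 ethanol:water) protein-precipitated with acetonitrile, reserpine internal standard; LC-MS/MS MRM vs standards in blank matrices; brain:plasma concentration ratio.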
# [10] = as §1; assay type: ADME, organism-based; set-up: dose 10 mg/kg, route oral; conditions: Sprague-Dawley, plasma
# How it was run: as §2
# [11] = as §4; assay type: ADME, organism-based; set-up: dose 10 mg/kg, route oral; conditions: Sprague-Dawley, brain, read-out: Drug uptake
# How it was run: as §5
# Nucleic Acid [12] = assay: Ratio of drug level in brain to plasma in Sprague-Dawley rat at 10 mg/kg, po after 60 mins; assay type: ADME, organism-based; set-up: dose 10 mg/kg, route oral; conditions: 1 h
# How it was run: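 Male Sprague Dawley rats, 7–8 weeks, dosed orally at 10 mg/kg in corn oil; plasma and brain collected 1 h post-dose (tail-vein blood also at 30 min). Acetonitrile precipitation with reserpine internal standard, brain left lobe homogenized in 50:50 ethanol:water; LC-MS/MS MRM with blank-matrix standards; brain:plasma concentration ratio.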
# Cannabinoid receptor 1 [13] = target: T1, Cannabinoid receptor 1; assay: biochemical
# 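Wherever Ke is given: antagonism measured as blockade of CP55940-evoked intracellular Ca2+ rise, read fluorometrically, in cells additionally carrying Galphaq16.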
# T1 sequence (P21554 whole entry): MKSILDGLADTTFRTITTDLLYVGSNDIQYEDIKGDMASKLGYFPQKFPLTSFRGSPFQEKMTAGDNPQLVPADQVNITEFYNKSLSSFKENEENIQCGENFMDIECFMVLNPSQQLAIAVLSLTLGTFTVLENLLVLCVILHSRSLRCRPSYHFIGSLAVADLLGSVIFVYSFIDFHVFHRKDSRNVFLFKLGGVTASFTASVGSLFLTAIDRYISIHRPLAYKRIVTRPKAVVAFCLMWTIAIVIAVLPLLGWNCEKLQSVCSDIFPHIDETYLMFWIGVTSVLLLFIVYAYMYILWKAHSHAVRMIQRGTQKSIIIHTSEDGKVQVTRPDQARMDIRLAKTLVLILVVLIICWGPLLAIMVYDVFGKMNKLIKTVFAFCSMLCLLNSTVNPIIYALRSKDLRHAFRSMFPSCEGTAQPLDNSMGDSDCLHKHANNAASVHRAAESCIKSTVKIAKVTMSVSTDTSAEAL
# Sequence of Cannabinoid receptor 2 (P34972 whole entry): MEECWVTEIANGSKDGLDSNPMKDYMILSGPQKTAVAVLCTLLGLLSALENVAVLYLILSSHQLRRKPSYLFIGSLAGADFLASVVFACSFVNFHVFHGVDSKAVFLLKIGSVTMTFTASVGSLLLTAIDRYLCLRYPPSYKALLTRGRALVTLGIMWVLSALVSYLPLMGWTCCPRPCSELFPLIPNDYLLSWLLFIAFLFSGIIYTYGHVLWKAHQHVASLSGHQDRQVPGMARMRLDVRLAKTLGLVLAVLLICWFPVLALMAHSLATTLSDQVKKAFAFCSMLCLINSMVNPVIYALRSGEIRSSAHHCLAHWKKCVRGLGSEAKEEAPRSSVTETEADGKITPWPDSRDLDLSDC
Compound,Ki (Cannabinoid receptor 1 [1]),Ki (Cannabinoid receptor 2),Ratio Ki (Homo sapiens),permeability (MDCK),Stability [2],Stability (Plasma [3]),Ke (Cannabinoid receptor 1 [4]),Cp (Plasma [5]),concentration at 1 h [6],concentration at 1 h [7],Drug uptake (Brain),concentration at 1 h [8],BPR (Nucleic Acid [9]),concentration at 0.5 h [10],concentration at 1 h [11],BPR (Nucleic Acid [12]),Ki (Cannabinoid receptor 1 [13])
Cc1c(C(=O)N2CCC(NC(=O)NCc3ccccc3)(c3ccccc3)CC2)nn(-c2ccc(Cl)cc2Cl)c1-c1ccc(Cl)cc1,0.043 µM,17.1 µM,398,< 1%,18%,82%,2.1 nM,–,–,–,–,–,–,–,–,–,–
Cc1c(C(=O)NC2CCN(C(=O)OC(C)(C)C)CC2)nn(-c2ccc(Cl)cc2Cl)c1-c1ccc(Cl)cc1,0.0029 µM,2.51 µM,878,< 1%,> 90%,> 90%,4.7 nM,BLD,13.2 ng/mL,197 ng/mL,BLD,4.2 ng/mL,0.0214,–,–,–,–
Cc1c(C(=O)N2CCC(NC(=O)NC(C)(C)C)(c3ccccc3)CC2)nn(-c2ccc(Cl)cc2Cl)c1-c1ccc(Cl)cc1,–,20 µM,425,< 1%,88%,> 90%,2.4 nM,–,10.3 ng/mL,386 ng/mL,BLD,12.4 ng/mL,0.032,3.72 ng/mL,–,–,–
Cc1c(C(=O)NC2CCN(C(=O)NC(C)(C)C)CC2)nn(-c2ccc(Cl)cc2Cl)c1-c1ccc(Cl)cc1,0.0147 µM,3.35 µM,228,< 1%,–,71%,78 nM,–,28 ng/mL,67.4 ng/mL,–,25.5 ng/mL,0.379,5.08 ng/mL,4.46 ng/mL,0.16,–
Cc1c(C(=O)N2CCC(NC(=O)OC(C)(C)C)(c3ccccc3)CC2)nn(-c2ccc(Cl)cc2Cl)c1-c1ccc(Cl)cc1,–,–,49.9,< 1%,88%,> 90%,20.2 nM,–,–,–,–,–,–,–,–,–,–
Cc1c(C(=O)N2CCC(C(N)=O)(c3ccccc3)CC2)nn(-c2ccc(Cl)cc2Cl)c1-c1ccc(Cl)cc1,–,–,1600,8%,–,–,0.4 nM,–,–,–,–,–,–,–,–,–,0.0004 µM

# — ChEMBL document CHEMBL2029271, “Design and synthesis of cannabinoid receptor 1 antagonists for peripheral selectivity” (J Med Chem, 2012)
